A selection: hits, their analogues and other compounds. The true share with any hit is near 4%.
TAAR1 antag: antagonists of human TAAR1 | Q96RJ0 | CHO RD-HGA16 TAAR1, Fluo-8 calcium fluorescence, antagonist | inhibition, % at 3 µM | 360,000 tested, 1.5% active | AID 624466;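 active = inhibition above a per-plate cutoff, the mean inhibition of test compounds on that plate plus 3 SD, cut at about 49% in these data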
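Test system: RD-HGA16 CHO cells with stable hTAAR1 and Gα16 / Probe or stimulus: EC80 β-phenethylamine stimulus / Times: seeding 17-24 h prior, 75-min 37 °C, 30-min RT dye loading / Detection: Fluo-8 calcium-sensitive fluorescence / Read-out basis: % inhibition scaled between DMSO and EC80 PEA controls / Repeats: singlicate, one well per test compound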
GPR7 antag: antagonists of human GPR7 (neuropeptides B/W receptor 1) | P48145 | GPR7-expressing cells, fluorescence antagonist assay | inhibition, % at 4.4 µM | 290,000 tested, 1.1% active | AID 1861; in the data active = inhibition above about 16%, passing the limit was not always enough;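 also: cells stimulated with the agonist NPW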
DAGLB inhibitor: blocks human DAGLB lipase activity; HEK293T DAGLB membrane lysate, EnzChek fluorogenic substrate; Q8NCG7; AID 504411; inhibition, % at 5.17 µM; 340,000 tested, 0.059% active; in the data active = inhibition above about 34%
Target sequence (Q8NCG7 whole entry, looked up): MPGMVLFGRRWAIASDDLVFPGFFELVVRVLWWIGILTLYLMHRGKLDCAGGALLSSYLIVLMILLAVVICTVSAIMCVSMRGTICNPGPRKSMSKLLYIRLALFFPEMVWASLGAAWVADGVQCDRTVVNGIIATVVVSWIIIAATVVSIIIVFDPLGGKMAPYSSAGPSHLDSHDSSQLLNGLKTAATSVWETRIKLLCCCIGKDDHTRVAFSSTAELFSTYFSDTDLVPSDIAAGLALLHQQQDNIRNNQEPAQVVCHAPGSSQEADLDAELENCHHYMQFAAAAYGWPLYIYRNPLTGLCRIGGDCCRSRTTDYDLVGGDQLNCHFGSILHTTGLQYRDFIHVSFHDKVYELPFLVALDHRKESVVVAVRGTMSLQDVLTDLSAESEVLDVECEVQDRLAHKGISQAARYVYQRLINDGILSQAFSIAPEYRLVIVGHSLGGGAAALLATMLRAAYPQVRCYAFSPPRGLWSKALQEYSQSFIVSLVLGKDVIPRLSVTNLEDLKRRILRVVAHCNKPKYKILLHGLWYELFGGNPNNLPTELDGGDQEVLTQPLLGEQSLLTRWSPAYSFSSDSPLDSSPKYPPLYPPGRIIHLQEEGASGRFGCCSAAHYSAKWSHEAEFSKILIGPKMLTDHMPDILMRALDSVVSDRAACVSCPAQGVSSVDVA
TAAR1 ag: human TAAR1 agonism | Q96RJ0 | CHO RD-HGA16 TAAR1, Fluo-8 calcium fluorescence; vehicle wells 0%, saturating PEA agonist 100% | activation, % at 3 µM | 360,000 tested, 0.99% active | AID 624467;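 active = activation above the mean activation of all test compounds in the run plus 3 SD, cut at about 38% in these data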
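System: CHO RD-HGA16 cells carrying human TAAR1 plus Gα16; Incubation: 17-24 h seeding, 75 min 37 °C dye, 30 min RT; Measured by: Fluo-8 fluorescence, 5 s baseline then 140 s kinetic read; Control set: DMSO and PEA EC100; Replication: single well for each compound.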
MPTP inh: blocks calcium-induced mitochondrial swelling | isolated mouse mitochondria, Ca2+ swelling absorbance, 30 min | inhibition, % at 10 µM | 360,000 tested, 1.4% active;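 active = inhibition of 50% or more, scaled per plate between neutral and stimulator controls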
TAAR1 nonsel count: counter-screen for TAAR1 antagonists: nonselective antagonists | shares compounds with TAAR1 antag | counterscreen cell line, calcium fluorescence, antagonist mode | inhibition, % at 3 µM | 2,400 tested, 77% active; in the data active = inhibition above about 22%;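 also: CHO-Ga16 host cells stimulated with ATP at an EC80 level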
TAAR1 antag conf: confirmation of human TAAR1 antagonists; shares compounds with TAAR1 antag; TAAR1-expressing cells, fluorescence antagonist read-out; inhibition, % at 3 µM; 2,400 tested, 40% active; AID 651785; in the data active = inhibition above about 49%;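 also: CHO-Ga16 host cells challenged with agonist PEA near its EC80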
Ga16 ag counter: nonselective Ga16 agonist in TAAR1 antagonist counter-screen; shares compounds with TAAR1 antag; Ga16-expressing cells, calcium fluorescence, agonist counterscreen; activation, % at 3 µM; 2,400 tested, 18% active; in the data active = activation above about 12%
TAAR1 ag count: activates human TAAR1 in antagonist counter-screen | shares compounds with TAAR1 antag | hTAAR1 cell line, fluorescence activation, agonist mode | activation, % at 3 µM | 2,400 tested, 2% active | AID 651955; in the data active = activation above about 37%;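 also: CHO cells stably expressing TAAR1 with calcium dye readout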
Large screens that a line does not name were inactive (follow-up assays come after a bar, where shown).

CCOc1ccc2nc(N(CCCN(C)C)C(=O)c3ccc4c(c3)CCCC4)sc2c1	none
Cc1ccc2c(c1)nnn2C1CCN(S(=O)(=O)c2ccc(C(=O)N(C)C)cc2)CC1	none
CC(C)(C)NC(=O)COC(=O)c1ccccc1OCC(=O)Nc1ccc(Br)cc1	TAAR1 antag 51.0 | TAAR1 nonsel count 23.8 | TAAR1 antag conf inactive | Ga16 ag counter inactive | TAAR1 ag count inactive
COc1ccc2[nH]c(=O)c(CN(Cc3nnnn3Cc3ccco3)C3CCCCC3)cc2c1	TAAR1 antag 67 | TAAR1 nonsel count 28 | TAAR1 antag conf 51 | Ga16 ag counter 12 | TAAR1 ag count inactive
CCOc1ccc(NC(=O)CN(C)C(=O)C2CC(=O)N(CCc3ccc(OC)c(OC)c3)C2)cc1OCC (centres undefined)	TAAR1 antag 100 (no result: GPR7 antag) | TAAR1 nonsel count inactive | TAAR1 antag conf inactive | Ga16 ag counter inactive | TAAR1 ag count inactive
O=C(/C=C1\C(=O)Nc2ccccc21)/C=C1\C(=O)Nc2ccccc21	TAAR1 antag 60 | TAAR1 nonsel count 35 | TAAR1 antag conf inactive | Ga16 ag counter inactive | TAAR1 ag count inactive
Cc1oc(-c2ccccc2F)nc1CS(=O)(=O)CC(=O)NCCCc1ccccc1	none
COC(=O)c1cccc(NC(=O)c2ccc3c(c2)C(=O)N(C(C)(C)C)C3=O)c1	TAAR1 antag 65 | TAAR1 nonsel count 38 | TAAR1 antag conf 63 | Ga16 ag counter inactive | TAAR1 ag count inactive
COc1cc(C(=O)NNC(=O)/C=C/c2ccccc2)cc(OC)c1OC	none (no result: GPR7 antag)
CCN(CC)S(=O)(=O)c1cc(NC(=O)c2ccc3c(c2)NC(=O)C(C)S3)ccc1C (centres undefined)	TAAR1 antag 73 (no result: GPR7 antag) | TAAR1 nonsel count 41 | TAAR1 antag conf 52 | Ga16 ag counter 13 | TAAR1 ag count inactive
O=C(CSc1n[nH]c(-c2ccncc2)n1)NCCc1ccccc1	none
O=C(CC(=O)c1ccccc1)Nc1cc([N+](=O)[O-])ccc1Cl	TAAR1 antag 77 | TAAR1 nonsel count 35 | TAAR1 antag conf 55 | Ga16 ag counter inactive | TAAR1 ag count inactive
CCN1C(=O)C(CC(=O)Nc2ccc(OC)cc2)N(CCc2ccccc2F)C1=S (centres undefined)	TAAR1 antag 75 | TAAR1 nonsel count 31 | TAAR1 antag conf inactive | Ga16 ag counter inactive | TAAR1 ag count inactive
COc1cc2c(cc1OC)-c1nnnn1C(C)(C)C2	none
Cc1nc2ccccc2c2oc(C(=O)NCC3COc4ccccc4O3)cc12 (centres undefined)	TAAR1 antag 54 | TAAR1 nonsel count 35 | TAAR1 antag conf inactive | Ga16 ag counter inactive | TAAR1 ag count inactive
CC(C)(C)c1cc(C(=O)NCc2cc(F)cc3c2OCOC3)n(Cc2ccccc2)n1	TAAR1 antag 81.2 | TAAR1 nonsel count 33.6 | TAAR1 antag conf 54.8 | Ga16 ag counter inactive | TAAR1 ag count inactive
Cc1ccc(-c2nc(CS(=O)CC(=O)N3CCN(c4ccccc4)CC3)c(C)o2)cc1 (centres undefined)	none
Nc1nc2ncccc2cc1C(=O)NC1CC1	none (no result: GPR7 antag, DAGLB inhibitor, MPTP inh)
Cc1cc(C)c(C#N)c(N2CCN(CCOc3ccc(Cl)cc3)CC2)n1	TAAR1 antag 56.8 | TAAR1 nonsel count 34.4 | TAAR1 antag conf inactive | Ga16 ag counter inactive | TAAR1 ag count inactive
CCOC(=O)c1c(NC(=O)COc2ccccc2C#N)sc2c1CC(C)(C)NC2(C)C	TAAR1 antag 74 | TAAR1 nonsel count 28 | TAAR1 antag conf inactive | Ga16 ag counter 14 | TAAR1 ag count inactive
O=C(Nc1cccc(NC(=O)c2ccc(-c3ccc(Br)cc3)o2)c1)c1ccco1	TAAR1 antag 69 | TAAR1 nonsel count 33 | TAAR1 antag conf 50 | Ga16 ag counter inactive | TAAR1 ag count inactive
CCOC(=O)[C@@H](NC(=O)CC[C@H]1O[C@@H](n2cc(C)c(=O)[nH]c2=O)C[C@@H]1O)C(C)C	none (no result: GPR7 antag)
O=C(NCCOc1ccccc1)c1ccccc1Cl	none
O=C(Nc1ccc(O)cc1)c1ccc2c(c1)C(=O)N(Cc1ccccc1)C2=O	TAAR1 antag 63 | TAAR1 nonsel count 22 | TAAR1 antag conf inactive | Ga16 ag counter 14 | TAAR1 ag count inactive
COCc1cc(N2CCN(C(=O)OC(C)(C)C)C[C@@H]2C)ccc1N1CC[C@H](O)C1	none (no result: GPR7 antag, DAGLB inhibitor, MPTP inh)
Cc1cccc(NC(=O)c2nc[nH]c2C(=O)NCCCCCNC(=O)OC(C)(C)C)c1	TAAR1 antag 56 (no result: GPR7 antag) | TAAR1 nonsel count inactive | TAAR1 antag conf inactive | Ga16 ag counter inactive | TAAR1 ag count inactive
CC(NC(=O)CN(C)CC(=O)Nc1cccc(F)c1)c1ccccc1 (centres undefined)	none (no result: GPR7 antag)
Cc1cccc(C(C#N)c2nc3ccccc3nc2C(F)(F)F)c1 (centres undefined)	TAAR1 antag 80 | TAAR1 nonsel count inactive | TAAR1 antag conf 83 | Ga16 ag counter inactive | TAAR1 ag count inactive
CC(=O)c1cccc(NC(=O)N2CC(C)OC(C)C2)c1 (centres undefined)	none
Cc1cc(C(=O)CSc2ccc(F)cc2)cc(C)c1OC(=S)N(C)C	TAAR1 antag 78 | TAAR1 nonsel count 34 | TAAR1 antag conf 60 | Ga16 ag counter inactive | TAAR1 ag count inactive
CC(C)(C)N1C(=O)c2ccc(C(=O)Nc3ccc(O)cc3)cc2C1=O	TAAR1 antag 63 | TAAR1 nonsel count 24 | TAAR1 antag conf inactive | Ga16 ag counter inactive | TAAR1 ag count inactive
C=C1[C@H](C)CN(S(=O)C(C)(C)C)[C@H]1CCO (some centres undefined)	none (no result: GPR7 antag, DAGLB inhibitor, MPTP inh)
CCCCN(C)c1c(C)nc2ccc(C(=O)NCCCn3ccnc3)cn12	none (no result: GPR7 antag, DAGLB inhibitor)
Cc1ccccc1S(=O)(=O)N1CCN(c2ccc3c(c2)C2CC3CCN2C(=O)OCc2ccccc2)CC1 (centres undefined)	none (no result: GPR7 antag, DAGLB inhibitor)
N#Cc1nc(Nc2cccc(Cl)c2)c2ncn(C3CCCC3)c2n1	TAAR1 antag 75 (no result: GPR7 antag) | TAAR1 nonsel count 22 | TAAR1 antag conf inactive | Ga16 ag counter inactive | TAAR1 ag count inactive
CC1=C(C(=O)N2CCCCCC2)CC(CC(=O)NCc2cccc3ccccc23)C(=O)N1CCC1=CCCCC1 (centres undefined)	none (no result: GPR7 antag, DAGLB inhibitor)
Cc1ccc(-n2c(-c3cnccn3)n[nH]c2=S)c(Br)c1	TAAR1 antag 104 | TAAR1 nonsel count inactive | TAAR1 antag conf inactive | Ga16 ag counter inactive | TAAR1 ag count inactive
Nc1[nH]c(C(=O)c2ccc(Br)cc2)c(-c2ccccc2)c1C(=O)NCCc1c[nH]c2ccccc12	none (no result: GPR7 antag, DAGLB inhibitor, MPTP inh)
CC(=O)CCc1ccc(OCCCOc2cccc3cccnc23)cc1	TAAR1 antag 68 | TAAR1 nonsel count 32 | TAAR1 antag conf inactive | Ga16 ag counter inactive | TAAR1 ag count inactive
COC(=O)[C@]12C[C@H](CC(=O)NCc3ccc(OC)c(OC)c3)C(=O)N(CCc3ccc(OC)c(OC)c3)C1=C[C@H](C(C)(C)C)O[C@@H]2C	none (no result: GPR7 antag, DAGLB inhibitor, MPTP inh)
c1ccc(OCCNc2ccn3nc(-c4ccco4)cc3n2)cc1	none (no result: GPR7 antag, DAGLB inhibitor)
O=C(O)CSc1nc2ccccc2c(=O)[nH]1	none

Screens as filed in PubChem BioAssay.
